In one data set the test system is MCF-7 cells. Kind of data set: MTT cytotoxicity, 72 h, MCF-7 breast cancer cells. To be noted: read-out: IC50 (μM) ± S.D., MCF-7, MTT test. The data set is classed as cell-based, human. In a few lines:
(§1)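 Cells were kept in log phase at 37 °C, 5% CO₂, in RPMI-1640 with 10% fetal calf serum, penicillin/streptomycin and 2 mM L-glutamine. […] MTT read-out after 72 h exposure, absorbance 570 nm versus untreated wells. IC50 from 4-parameter logistic model; means of at least three independent experiments.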

The subject of data set [1] is LoVo cells. Kind of data set: MTT cytotoxicity, 72 h, LoVo colon cancer cells. In kind it is cell-based, human. To be noted: read-out: IC50 (μM) ± S.D., LoVo, MTT test, 2D monolayer. In a few lines: as §1
Another data set concerns U-1285 cells. Briefly: MTT cytotoxicity, 72 h, U-1285 small cell lung cancer cells. To be noted: read-out: IC50 (μM) ± S.D., U-1285, MTT test. The data set is classed as cell-based, human. In a few lines:
as §1

A further data set relates to PSN-1 cells. Briefly: MTT cytotoxicity, 72 h, PSN-1 pancreatic cancer cells. In kind it is cell-based, human. To be noted: read-out: IC50 (μM) ± S.D., PSN-1, MTT test. The essentials: as §1
For the next data set, the system named is B-CPAP cells. Briefly: MTT cytotoxicity, 72 h, B-CPAP thyroid cancer cells. To be noted: read-out: IC50 (μM) ± S.D., B-CPAP, MTT test. In kind it is cell-based, human. In a few lines:
as §1

In data set [2] the test system is human cancer cell line panel. Kind of data set: MTT cytotoxicity across the in-house human cancer cell line panel. In kind it is cell-based. To be noted: MTT test, 72 h. In a few lines: as §1
For another data set, the target named is LoVo spheroids. Briefly: 3D spheroid culture, acid phosphatase. The data set is classed as cell-based, human. To be noted: read-out: IC50 (μM) ± S.D., LoVo spheroids; 3D spheroids, 72 h, APH assay. In a few lines:
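LoVo spheroids formed from 2.5 × 10³ cells per well in round-bottom non-treated wells, in phenol red free F-12 HAMs medium with 10% fetal calf serum plus 20% methyl cellulose stock solution. Test compound added from DMSO stock (final DMSO 0.5%) at increasing concentrations for 72 h. Viability by modified acid phosphatase assay at 405 nm. IC50 from 4-parameter logistic fit; means of at least three independent experiments.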

The subject of a further data set is HEK-293 cells. Briefly: MTT cytotoxicity, 72 h, non-tumor HEK-293 embryonic kidney cells. The data set is classed as cell-based, human.
Data set [3] concerns the target protein disulfide isomerase (PDI) (Homo sapiens, UniProt P07237). Briefly: Cell-free PDI inhibition. In kind it is biochemical.
The subject of data set [4] is LoVo cells. Briefly: Hoechst 33258 staining, morphological analysis of cell death mode. The data set is classed as cell-based, human. To be noted: 48 h with IC50. In a few lines:
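LoVo cells were seeded at 5 × 10⁴ per well on tissue-culture slides, grown 24 h and washed twice with PBS. They were then treated with test compound, stained 5 min with 10 μg mL⁻¹ Hoechst 33258 in PBS, and examined for nuclear morphology by confocal microscopy at 40× and 10×.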

The test system of a further data set is LoVo OXP cells. Briefly: MTT cytotoxicity, 72 h, oxaliplatin-resistant LoVo OXP colon cancer cells. In kind it is cell-based, human. The essentials: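 Oxaliplatin-resistant LoVo OXP subline obtained by growing LoVo cells in increasing oxaliplatin concentrations, with 17 months of resistant-clone selection. Paired with parental LoVo cells in RPMI-1640 with 10% fetal calf serum and 2 mM L-glutamine. 72 h MTT exposure with test compound in DMSO (final 0.5%), absorbance 570 nm. IC50 fitted by 4-parameter logistic model from at least three independent experiments.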

Sequence of protein disulfide isomerase (PDI) (P07237 18-508): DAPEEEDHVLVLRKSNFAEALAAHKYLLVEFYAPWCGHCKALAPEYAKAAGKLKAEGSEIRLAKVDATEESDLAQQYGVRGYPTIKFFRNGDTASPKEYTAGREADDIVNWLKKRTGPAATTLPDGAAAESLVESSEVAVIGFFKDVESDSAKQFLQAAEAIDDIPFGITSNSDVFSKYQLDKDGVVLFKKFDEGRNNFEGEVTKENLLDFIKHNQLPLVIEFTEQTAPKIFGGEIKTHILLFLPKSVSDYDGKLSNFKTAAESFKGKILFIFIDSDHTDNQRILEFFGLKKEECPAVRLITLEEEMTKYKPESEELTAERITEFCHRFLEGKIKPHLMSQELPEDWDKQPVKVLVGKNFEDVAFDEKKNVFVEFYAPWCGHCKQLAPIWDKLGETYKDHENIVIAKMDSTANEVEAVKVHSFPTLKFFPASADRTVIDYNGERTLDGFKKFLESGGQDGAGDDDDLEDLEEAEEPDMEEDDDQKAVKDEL

`CC(C)OC(=O)C(n1cccn1)n1cccn1` [L^OiPr, [HC(pz)2COO^iPr]]: the half-maximal inhibitory concentration (IC50) in the data set on MCF-7 cells, in the data set on LoVo cells [1], in the data set on U-1285 cells, in the data set with PSN-1 cells and with B-CPAP cells was greater than 50 µM each time. Moreover, the “cytotoxic effect against all tested cancer cell lines” value in [2] was “completely ineffective”.
As for `C1N2CN3CN1CP(C2)C3.Cc1cc(C)n(C(C(=O)OC(C)C)n2nc(C)cc2C)n1.F[P-](F)(F)(F)(F)F.[Cu+]` [compound 4, [Cu(L^2OiPr)(PTA)]PF6], the IC50 on LoVo spheroids is 144 ± 7.8 µM; in the data set with MCF-7 cells, 14 ± 1.7 µM; in the data set on LoVo cells [1], 7.8 ± 1.5 µM; in the data set on HEK-293 cells (read-out: IC50 (μM) ± S.D., HEK-293, MTT test, 72 h, non-tumor cells) it was greater than 50 µM; in data set [3] (read-out: IC50 for PDI inhibition, cell-free, Proteostat kit) it was 13.7 µM; in the data set with U-1285 cells it was 11.9 ± 1.9 µM. The IC50 stood at 18.2 ± 0.8 µM in the data set on PSN-1 cells, 14.3 ± 0.9 µM in the data set on B-CPAP cells and 12.3 µM in data set [2] (read-out: average IC50 across the human cancer cell lines). Besides, in the data set on HEK-293 cells (HEK-293 vs malignant cells), the “S.I. = average IC50 normal cells/average IC50 for the malignant cells” value is reported as greater than 4.0. Also, in data set [3] (highest tested dose (50 μM)), the “reduction of PDI catalytic activity” value was “about 80%”. Moreover, the “morphological changes (cell death mode)” value in the data set on LoVo cells [4] is “no classical hallmarks of apoptosis”. Moreover, in the data set with LoVo OXP cells, the “R.F. = IC50 (resistant subline)/IC50 (wild-type cells)” value is listed as 1.9. Besides, in data set [2], the “fold more effective than complex 2 (average IC50)” value is on record as 2 fold.
As to `N.N.[Cl][Pt][Cl]` [Cisplatin, cisplatin, reference compound], the IC50 at LoVo spheroids was determined as 60.6 ± 6.3 µM; in the data set on MCF-7 cells, 13.9 ± 1.3 µM; in the data set with LoVo cells [1] it was 7.6 ± 1.5 µM; in the data set with U-1285 cells it was 2.1 ± 0.8 µM; in the data set with PSN-1 cells, 12.1 ± 2.8 µM; in the data set on B-CPAP cells, 18.5 ± 4.1 µM. In the data set on LoVo cells [4], the “morphological changes (cell death mode)” value was “classical morphological features of apoptosis induction”.
Turning to `O=C1[O][Pt]2([NH][C@@H]3CCCC[C@H]3[NH]2)[O]C1=O` [Oxaliplatin, oxaliplatin, reference compound], in the data set on LoVo cells [1], the IC50 was 1.1 ± 0.6 µM. For the same compound, the “R.F. = IC50 (resistant subline)/IC50 (wild-type cells)” value in the data set on LoVo OXP cells turned out to be 13.
Turning to `Cc1cc(C)n(C(C(=O)OC(C)C)n2nc(C)cc2C)n1` [L^2OiPr, [HC(3,5-Me2pz)2COO^iPr]], the half-inhibitory concentration (IC50) in the data set with MCF-7 cells, in the data set with LoVo cells [1], with U-1285 cells, in the data set with PSN-1 cells and in the data set on B-CPAP cells was greater than 50 µM each time. Moreover, in data set [2], the “cytotoxic effect against all tested cancer cell lines” value is listed as “completely ineffective”.

For the origin of these results see paper PMC11605304 (RSC Medicinal Chemistry, 2024).
